Our source for the Relative potency and IC50 values is ChEMBL document CHEMBL1124357, “The xanthene-9-spiro-4'-piperidine nucleus as a probe for opiate activity” (J Med Chem, 1989).

A word on the IC50: it is the point on the concentration scale where inhibition reaches its midpoint. A higher IC50 goes with weaker potency.

The species entered for the first assay is Cavia porcellus. The assay is described as follows: Relative potency to that of normorphine in the electrically stimulated Guinea pig ileum test. The class given is functional. The method in brief:
(§1)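 Electrically evoked twitch of guinea pig tissue. IC50, the concentration giving 50% inhibition of the twitch, was calculated by linear regression. Potency was expressed relative to normorphine assayed on the same tissues.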
As to `CC(=O)Nc1cccc2c1Oc1ccccc1C21CCN(C)CC1`, the Relative potency is recorded as 0.008.
In the case of `COc1cccc2c1C1(CCN(C)CC1)c1cccc(O)c1O2`, the Relative potency came out at 0.094.
In turn, `Cc1cccc2c1C1(CCN(C)CC1)c1cccc(O)c1O2` showed a Relative potency of 0.237.
On to `CN1CCC2(CC1)c1ccccc1Oc1c(S)cccc12`, for which the Relative potency amounted to 0.001.
The same measure, in the same setting: next, `CN1CCC2(CC1)c1ccccc1Oc1c(O)cccc12`: 0.175.
In the case of `CN1CCC2(CC1)c1ccccc1Oc1c(CO)cccc12`, the Relative potency came out at 0.004.
`CCC(=O)C(CC(C)N(C)C)(c1ccccc1)c1ccccc1` (stereo not drawn) [METHADONE] had a Relative potency of 0.91.
Same read-out and setting: next, `CN1CCC2(CC1)c1cccc(O)c1Oc1cccc(Cl)c12`: 0.031.
For `CC(=O)Oc1cccc2c1Oc1ccccc1C21CCN(C)CC1`, the Relative potency is 1.
`CN1CCC2(CC1)c1ccccc1Oc1c(N)cccc12`: the Relative potency is on record as 0.055.
Molecule `CN1CCC2(CC1)c1cccc(O)c1Oc1cccc(F)c12` registered a Relative potency of 0.16.
Turning to `c1ccc(NCCN2CCC3(CC2)c2ccccc2Oc2ccccc23)cc1`, the Relative potency came out at 3.5.

The species entered for the next assay is Cavia porcellus. Put plainly: Concentration to produce 50%inhibition of the electrically evoked twitch in guinea pig. The class given is functional. The method in brief: as §1
`Oc1ccc2c3c1O[C@H]1[C@@H](O)C=C[C@H]4[C@@H](C2)NCC[C@@]341` [NORMORPHINE] had an IC50 of 31.3 nM.
